Bioassay records deposited in PubChem BioAssay by several laboratories.
SENP1 FRET inh – inhibitors of human SENP1 SUMO protease catalytic domain; AID 624204; recombinant SENP1 catalytic domain, CyPet-SUMO1-YPet FRET cleavage; hit rate 0.21% among 360,000; inhibition, % at 10 µM; Q9P0U3;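 active = inhibition at least 30% at 10 µM, raw YFP signal under a set limit, fluorescence ratio 0.5 to 1.5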;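 also: 0% = enzyme with DMSO and 100% = no enzyme wells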
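Assay system – human recombinant His6-tagged SENP1 catalytic domain enzyme · Input – SENP1 enzyme, 20 pM final · Buffer or medium – Tris pH 8 buffer plus EDTA, NaCl, BME, BSA, NP40, catalase · Schedule – 50 min reaction at room temperature · Technique – FRET read of cyan and yellow fluorescence · Control set – no-enzyme wells low, DMSO-plus-enzyme wells high control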
HSP90 refold inh – blocks HSP90-mediated luciferase refolding in reticulocyte lysate. Rabbit reticulocyte lysate, luciferase refolding luminescence, 3 h. inhibition, % at 5.6 µM. hit rate 0.91% among 290,000. AID 1789;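 active = inhibition above the screen-wide mean plus 3 SD, computed separately per campaign, cut at about 16% in these data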;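 also: 0% = DMSO wells and 100% = 60 µM geldanamycin wells; inhibitors lower the luminescence because luciferase stays unfolded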
SENP7 block – blocks the human protease SENP7 | Q9BQF6 | hit rate 1.5% among 330,000 | inhibition, % at 5 µM | recombinant SENP7, Z-RLRGG-aminoluciferin luminescence, 40 min;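 active = inhibition above about 50% at the single test dose, limit read from the data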;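 also: plate controls were DMSO with enzyme for no effect and no enzyme buffer wells for full effect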
Target sequence (Q9BQF6 706-1050 limits assumed): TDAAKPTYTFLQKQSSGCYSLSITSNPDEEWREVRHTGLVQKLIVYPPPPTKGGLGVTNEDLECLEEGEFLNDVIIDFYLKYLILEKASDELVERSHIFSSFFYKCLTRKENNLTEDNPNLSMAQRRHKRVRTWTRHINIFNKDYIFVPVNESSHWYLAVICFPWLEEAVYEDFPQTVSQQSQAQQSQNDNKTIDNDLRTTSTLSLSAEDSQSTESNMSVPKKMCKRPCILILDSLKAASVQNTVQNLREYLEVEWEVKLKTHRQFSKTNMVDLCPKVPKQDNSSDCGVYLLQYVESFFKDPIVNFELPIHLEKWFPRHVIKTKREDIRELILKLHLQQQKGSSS
SENP8 block-1 – SENP8 protease inhibition; Q96LD8; purified SENP8, Z-RLRGG-aminoluciferin cleavage, luminescence; inhibition, % at 10 µM; hit rate 1.2% among 330,000; in the data active = inhibition above about 50%
Target sequence (Q96LD8 whole entry, looked up): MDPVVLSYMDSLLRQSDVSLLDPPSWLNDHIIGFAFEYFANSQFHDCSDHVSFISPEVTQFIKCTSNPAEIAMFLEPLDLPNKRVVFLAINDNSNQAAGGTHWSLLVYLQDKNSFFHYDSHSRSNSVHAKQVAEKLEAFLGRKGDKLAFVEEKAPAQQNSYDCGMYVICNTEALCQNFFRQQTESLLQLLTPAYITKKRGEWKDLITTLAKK
SENP6 inh – blocks the human protease SENP6; Recombinant SENP6 catalytic domain, aminoluciferin luminescence; inhibition, % at 10 µM; hit rate 1.8% among 330,000;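 active = inhibition above about 50% at the single tested dose, limit read from the data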;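 also: plate controls were DMSO wells with enzyme for no effect and DMSO wells lacking enzyme for full effect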
SENP8 block-2 – SENP8 (human) protease inhibition. Q96LD8. recombinant SENP8, Nedd8 substrate fluorescence. inhibition, % at 20 µM. hit rate 0.64% among 360,000. AID 602440; in the data active = inhibition mostly above about 40%, no sharp cut-off; inactive = mostly below about 27%
Active calls of the source: *. Most compounds without a hit are left out; they make up all but 2.9% or so of the library.

For Cc1ccc(N/C=C/C(=O)c2ccc(C)cc2)cc1 the results were SENP1 FRET inh -68, HSP90 refold inh 4, SENP7 block 19, SENP8 block-1 -21, SENP6 inh -13 and SENP8 block-2 -296.
CC1(OC(=O)c2cccs2)C(=O)C=C2C=C3CCCN3C=C2C1=O (centres undefined) was read as SENP1 FRET inh -10, SENP7 block 9, SENP8 block-1 -3, SENP6 inh -21 and SENP8 block-2 59*.
Screening O=C(COc1ncnc2ccccc12)NCCc1ccccc1 returned SENP1 FRET inh 0, HSP90 refold inh 5, SENP7 block -9, SENP8 block-1 -10, SENP6 inh -14 and SENP8 block-2 23.
For CC(=O)c1ccc2c(c1)C1C=CCC1C(C(=O)O)N2 (centres undefined) the results were SENP1 FRET inh 16, HSP90 refold inh 2, SENP7 block 3, SENP8 block-1 11, SENP6 inh 8 and SENP8 block-2 13.
Screening COc1ccc(/C=C2/SC(=S)N(CCC(=O)N3CCN(C)CC3)C2=O)cc1 returned SENP1 FRET inh -25, HSP90 refold inh -3, SENP7 block -14, SENP8 block-1 -20, SENP6 inh -8 and SENP8 block-2 37*.
O=C(Nc1ccc2c(c1)OCCO2)c1cccc(C(=O)Nc2ccc3c(c2)OCCO3)c1 was read as SENP1 FRET inh 1, HSP90 refold inh -2, SENP7 block -3, SENP8 block-1 5, SENP6 inh 4 and SENP8 block-2 14.
Screening O=C(N/N=C/c1ccc(Br)cc1)c1ccc(Br)o1 returned SENP1 FRET inh 3, HSP90 refold inh -5, SENP7 block 77*, SENP8 block-1 65*, SENP6 inh 86* and SENP8 block-2 19.
`Cc1coc2c1C(=O)C(=O)c1c-2ccc2c1CCCC2(C)C` gave SENP1 FRET inh 4, HSP90 refold inh 2, SENP7 block 7, SENP8 block-1 -4, SENP6 inh 45 and SENP8 block-2 61*.
`Cc1c(N/N=C(\C#N)C(=O)c2ccccc2)c(=O)n(-c2ccccc2)n1C` gave SENP1 FRET inh -5, HSP90 refold inh -1 and SENP8 block-2 40*.
`CC[C@@]1(O)C(=O)OCc2c1cc1n(c2=O)Cc2cc3c(N)cccc3nc2-1` gave SENP1 FRET inh 32*, SENP7 block 0, SENP8 block-1 -3, SENP6 inh 11 and SENP8 block-2 -237.
Screening Cc1ccc(S(=O)(=O)Nc2ccc(=O)n(Cc3ccc(Cl)c(Cl)c3)c2)cc1 returned SENP1 FRET inh -61, HSP90 refold inh 4, SENP7 block -1, SENP8 block-1 9, SENP6 inh 5 and SENP8 block-2 -46.
For O=C(O)c1ccccc1-c1ccccc1C(=O)Nc1ccc2c(c1)CCC2 the results were SENP1 FRET inh 0, HSP90 refold inh 0, SENP7 block -4, SENP8 block-1 1, SENP6 inh -6 and SENP8 block-2 11.
Screening c1ccc(-c2nc3nc4ccccc4nc3n2Cc2ccco2)cc1 returned SENP1 FRET inh -21, HSP90 refold inh 3, SENP7 block 19, SENP8 block-1 6, SENP6 inh 16 and SENP8 block-2 -446.
For Nc1ncnc2c1ncn2[C@@H]1O[C@H](CCC(=O)NCc2ccccc2)[C@@H](O)[C@H]1O the results were SENP1 FRET inh -5 and SENP8 block-2 15.
For CN(C(=O)c1cccc(NC(=O)Cc2cccc(NC(=O)C3CCCN(C(=O)c4ccccc4)C3)c2)c1)C1CCC1 (centres undefined) the results were SENP1 FRET inh 0 and SENP8 block-2 -6.
For CN1CCN(/N=C/c2ccc(-c3ccc([N+](=O)[O-])cc3Cl)o2)CC1 the results were SENP1 FRET inh 79*, HSP90 refold inh -2, SENP7 block -11, SENP8 block-1 -7, SENP6 inh -14 and SENP8 block-2 36.
For CCC(C)c1ccccc1O (centres undefined) the results were SENP1 FRET inh 2, SENP7 block 9, SENP8 block-1 0, SENP6 inh 2 and SENP8 block-2 -3.
Screening COC(=O)c1ccc(NC(=O)c2ccc(F)cc2)o1 returned SENP1 FRET inh 1, HSP90 refold inh 1, SENP7 block -7, SENP8 block-1 -10, SENP6 inh -19 and SENP8 block-2 12.
`Cc1cccc(N=C/C(C(=O)C(F)(F)F)=C(\O)c2ccco2)c1` gave SENP1 FRET inh -63, HSP90 refold inh 4, SENP7 block 83*, SENP8 block-1 28, SENP6 inh 77* and SENP8 block-2 -135.
`COc1ccc(-n2ncc3c(N(C)C4CCCCC4)ncnc32)cc1` gave SENP1 FRET inh 1, HSP90 refold inh 79*, SENP7 block 47, SENP8 block-1 43, SENP6 inh 48 and SENP8 block-2 -166.
For O=C1C(NS(=O)(=O)c2ccc(Br)cc2)=C(N2CCCCC2)C(=O)c2ccccc21 the results were SENP1 FRET inh 2, HSP90 refold inh 0, SENP7 block 5, SENP8 block-1 2, SENP6 inh 25 and SENP8 block-2 64*.
For Cc1ccccc1OCCNc1cc(N2CC(C)NC(C)C2)ccc1[N+](=O)[O-] (centres undefined) the results were SENP1 FRET inh 3, HSP90 refold inh 3, SENP7 block -4, SENP8 block-1 -7, SENP6 inh -22 and SENP8 block-2 25.
COc1cc(/C=C2/SC(=S)N(c3c(C)n(C)n(-c4ccccc4)c3=O)C2=O)ccc1O was read as SENP1 FRET inh 46*, HSP90 refold inh -2, SENP7 block 1, SENP8 block-1 7, SENP6 inh 15 and SENP8 block-2 20.
Oc1ccc(Cl)cc1N=Cc1sc2ccccc2c1Cl was read as SENP1 FRET inh 5, HSP90 refold inh 64* and SENP8 block-2 0.
For O=S(=O)(Cc1ccccc1)NCc1cccnc1 the results were SENP1 FRET inh 0, HSP90 refold inh 1, SENP7 block 3, SENP8 block-1 9, SENP6 inh -7 and SENP8 block-2 -3.
`COc1ccc(CCNCc2cc(C)n(-c3ccc(OC)cc3)c2C)cc1` gave SENP1 FRET inh -4, HSP90 refold inh 5, SENP7 block -9, SENP8 block-1 -10, SENP6 inh -8 and SENP8 block-2 46*.
O=C(Cc1ccccc1)NC1(O)C(=O)c2ccccc2C1=O was read as SENP1 FRET inh 2, HSP90 refold inh -4, SENP7 block 13, SENP8 block-1 30, SENP6 inh 42 and SENP8 block-2 50*.
`O=C(Nc1ccccc1N1CCOCC1)c1cc2ccccc2o1` gave SENP1 FRET inh 3, HSP90 refold inh 5, SENP7 block 2, SENP8 block-1 -5, SENP6 inh -9 and SENP8 block-2 -2.
For C/C(=N\NC(=O)c1cc(C)oc1C)c1ccc(C)c([N+](=O)[O-])c1 the results were SENP1 FRET inh 2, SENP7 block -13, SENP8 block-1 -14, SENP6 inh -17 and SENP8 block-2 10.
